We go through twelve compounds from ChEMBL document CHEMBL2062427, “Synthesis, chemical reactivity as Michael acceptors, and biological potency of monocyclic cyanoenones, novel and highly potent anti-inflammatory and cytoprotective agents” (J Med Chem, 2012).

The target in data set [1] is NAD(P)H dehydrogenase [quinone] 1 (Mus musculus) (UniProt Q64669). In words: Induction of NQO1 activity in mouse Hepa-1c1c7 cells assessed as concentration require to double the specific enzyme activity after 48 hrs. The data set is classed as cell-based. The gist of the method: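 Hepa1c1c7 cells, 10,000/well, grown 24 h, then exposed to serial dilutions for 48 h. Potency expressed as concentration doubling NQO1 specific enzyme activity (CD).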

The test system of data set [2] is RAW264.7. In words: Antiinflammatory activity in mouse RAW264.7 cells assessed as inhibition of IFNgamma-stimulated NO production pretreated for 2 hrs before IFNgamma challenge measured after 24 hrs by Griess reaction. Type of data set: functional, cell-based. The gist of the method: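 RAW 264.7 cells seeded at 30,000/well in triplicate; next day pre-treated 2 h with DMSO or 2-fold serial dilutions (0–200 nM or 0–10 µM), then IFN-γ 20 ng/mL for 24 h. Medium NO by Griess; viability by WST-1. IC50 from suppression of IFN-γ-induced NO normalized to viability; mean of three independent experiments, SD.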

Data set [3] can be described thus: Induction of apoptosis in LPS-stimulated C57BL/6 mouse BMDM cells assessed as LDH release at 0.5 uM pretreated for 1 hr before LPS challenge after 8 hrs. Type of data set: cell-based. An outline of the steps: (§1)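 Macrophages given compound at 0.5 µM; LPS 100 ng/mL added 1 h after start of compound treatment, for 8 h or 24 h. Supernatants collected at 8 or 24 h and assayed for LDH release (% released, cell death), TNF-α or IL-1β (pg/mL). Averages of 2 independent experiments, SD.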

The subject of data set [4] is BMDM. In words: Antiinflammatory activity in C57BL/6 mouse BMDM cells assessed as inhibition of LPS-stimulated […] production at 0.5 uM pretreated for 1 hr before LPS challenge after 8 to 24 hrs by immunoassay. The data set is classed as functional, cell-based. An outline of the steps:
as §1

The subject of data set [5] is BMDM. In words: Antiinflammatory activity in C57BL/6 mouse BMDM cells assessed as inhibition of LPS-stimulated TNFalpha production at 0.5 uM pretreated for 1 hr before LPS challenge after 8 to 24 hrs by immunoassay. Type of data set: functional, cell-based. An outline of the steps: as §1
Data set [6] can be described thus: Cytotoxicity against C57BL/6 mouse BMDM cells assessed as LDH release after 24 hrs. The data set is classed as cell-based. To be noted: bone marrow-derived macrophages (BMDM cells). The gist of the method: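 Macrophages exposed to compound without LPS for 24 h; culture supernatant assayed for % LDH released as cell-death measure. Averages of 2 independent experiments, SD.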

Data set [7] is described as follows: Induction of apoptosis in LPS-stimulated C57BL/6 mouse BMDM cells assessed as LDH release at 0.5 uM pretreated for 1 hr before LPS challenge after 24 hrs. The data set is classed as cell-based. The gist of the method: as §1
Data set [8] deals with RAW264.7. In words: Ratio of CDDO IC50 to compound IC50 for antiinflammatory activity in mouse RAW264.7 cells assessed as inhibition of IFNgamma-stimulated NO production. The data set is classed as functional.
A short description of data set [9]: Induction of apoptosis in LPS-stimulated C57BL/6 mouse BMDM cells assessed as LDH release at 0.1 uM pretreated for 1 hr before LPS challenge after 8 hrs. Type of data set: cell-based. The gist of the method:
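Cells were compound-treated, and LPS (100 ng/mL) was added 1 h after the start of compound treatment for 8 h. Supernatant lactate dehydrogenase was measured as % LDH released, as a cell-death read-out. Comparison arms were no-LPS (compound 24 h) and untreated cells. Mean of 2 independent experiments, with standard deviation error bars.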

For data set [10], the system named is BMDM. Put plainly: Antiinflammatory activity in C57BL/6 mouse BMDM cells assessed as inhibition of LPS-stimulated TNFalpha production at 0.1 uM pretreated for 1 hr before LPS challenge after 8 to 24 hrs by immunoassay. Type of data set: functional, cell-based. An outline of the steps:
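Macrophages pretreated with compound, then given LPS (100 ng/mL) 1 h after the start of compound exposure for 8 h or 24 h. Culture supernatants were collected at 8 h or 24 h and assayed for secreted TNF-α (pg/mL). Controls were untreated cells and cells given compound without LPS (24 h). Averages of 2 independent experiments; error is standard deviation.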

Each structure is given as a SMILES string. pIC50: −log10 of the molar value. Activity calls are given as the source filed them. The calls are words filed in the database; no cut-off is given here.

NAD(P)H dehydrogenase [quinone] 1 (Mus musculus), sequence (Q64669 whole entry): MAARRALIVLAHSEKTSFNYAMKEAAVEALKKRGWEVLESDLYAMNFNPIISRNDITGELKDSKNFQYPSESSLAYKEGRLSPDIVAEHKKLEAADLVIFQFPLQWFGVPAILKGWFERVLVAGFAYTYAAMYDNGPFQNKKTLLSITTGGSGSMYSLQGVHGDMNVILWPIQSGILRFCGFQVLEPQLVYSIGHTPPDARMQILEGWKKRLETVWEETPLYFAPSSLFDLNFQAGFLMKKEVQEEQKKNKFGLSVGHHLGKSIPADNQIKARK

On to `COC(=O)C1(C)C=CC(=O)C(C#N)=C1` (stereo not drawn), for which, in data set [1], the CD turned out to be 320 nM. Further, the pIC50 in the data set with RAW264.7 [2] is 7.24.
As to `C=CC1(C)C=CC(=O)C(C#N)=C1` (stereo not drawn), in data set [1], the CD came out at 150 nM. In addition, the pIC50 with RAW264.7 [2] is 6.77.
Consider `NC(=O)Nc1sc(-c2ccc(F)cc2)cc1C(N)=O`, for which the Activity result in data set [3] is reported as “Toxic”. Also, in the data set with BMDM [4], the outcome was inactive. Moreover, in the data set with BMDM [5], the result was Active. For the same compound, in data set [6], the MNTC at 24 h came to 500 nM.
Turning to `C#CC1(C)C=C(C#N)C(=O)CC1` (stereo not drawn), in [1], the CD was determined as 100 nM. In the data set with RAW264.7 [2], the pIC50 is 6.82.
For `COC(=O)[C@]12CCC(C)(C)C[C@H]1[C@H]1C(=O)C=C3[C@@]4(C)C=C(C#N)C(=O)C(C)(C)[C@@H]4CC[C@@]3(C)[C@]1(C)CC2` [BARDOXOLONE METHYL], in the data set with BMDM [5], the result was Active. Moreover, in data set [7], the Activity result is “Not Active”. Besides, the MNTC at 24 h in data set [6] is 500 nM.
In the case of `CC1(C)CC[C@]2(C(=O)O)CC[C@]3(C)[C@H](C(=O)C=C4[C@@]5(C)C=C(C#N)C(=O)C(C)(C)[C@@H]5CC[C@]43C)[C@@H]2C1` [BARDOXOLONE], the pIC50 in the data set with RAW264.7 [2] was 7.78.
`CC#CC1(C)C=CC(=O)C(C#N)=C1` (stereo not drawn): the CD in data set [1] came to 33 nM. Also, in the data set with RAW264.7 [8], the “Ratio IC50” value is reported as 2. Further, the negative-log IC50 (pIC50) in the data set with RAW264.7 [2] was 8.14.
For the compound `C#CC1(C)C=CC(=O)C(C#N)=C1` (stereo not drawn), the CD in [1] stood at 22 nM. For the same compound, the “Ratio IC50” value with RAW264.7 [8] is 2. Besides, in data set [3], the Activity entry is on record as “Toxic”. Also, the outcome with BMDM [4] and in the data set on BMDM [5] was Active. In addition, the negative logarithm of the IC50 (pIC50) with RAW264.7 [2] is 8.24. Also, the MNTC at 24 h in data set [6] was 500 nM.
Take `CC1(C)C=CC(=O)C(C#N)=C1`: in data set [1], the CD is 150 nM. The pIC50 in the data set with RAW264.7 [2] was 6.52.
For the compound `C#C[C@]12C=C(C#N)C(=O)C=C1[C@@]1(C)C=C(C#N)C(=O)C(C)(C)[C@@H]1CC2` (racemic), the Activity entry in data set [9] is listed as “Not Active”. Further, the outcome in the data set with BMDM [10] was Active. For the same compound, the MNTC at 24 h in data set [6] stood at 100 nM.
As to `CC1(C)C=C(C#N)C(=O)C(C)(C)C1`, the CD in [1] was 1900 nM. The pIC50 with RAW264.7 [2] is 5.72.
Take `CC1(C#N)C=CC(=O)C(C#N)=C1` (stereo not drawn): the CD in data set [1] was found to be 58 nM. For the same compound, in the data set on RAW264.7 [2], the pIC50 is 6.66.
